# Screening results: PubChem BioAssay, The Scripps Research Institute Molecular Screening Center
# Only some compounds are listed: those with a hit (about 2% of all), similar ones and a draw of the others.
# PAD4 FP inh – PAD4 (human) enzyme inhibition | hit rate 0.41% among 330,000 | Q9UM07 | recombinant PAD4, RCA probe fluorescence polarization | AID 485272 | inhibition, % at 6.36 µM;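 active = percent inhibition above a cutoff equal to the mean of all tested compounds plus 3 SD, cut at about 15% in these data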;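 also: 0% = PAD4 with RCA probe and DMSO and 100% = probe without PAD4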
# TCR CD3 inh – human TCR-CD3 binding inhibition | TAMRA-labeled TCR probe fluorescence, biochemical | inhibition, % at 9.4 µM | hit rate 0.37% among 360,000;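 also: recombinant mutant TCR 2C K166C tagged with TAMRA read by polarization; 0% = receptor in buffer alone and 100% = receptor with positive control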
# SIAE primary – human SIAE inhibition, primary screen; Q9HAT2; SIAE FP-Rh probe binding, fluorescence polarization; inhibition, % at 9.66 µM; hit rate 0.69% among 370,000;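 active = inhibition above a cutoff: mean of compounds within the control limits plus 3 SD of those, cut at about 17% in these data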;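 also: 0% = plate median of compound wells and 100% = probe without SIAE protein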
# Target sequence (Q9HAT2 whole entry, looked up): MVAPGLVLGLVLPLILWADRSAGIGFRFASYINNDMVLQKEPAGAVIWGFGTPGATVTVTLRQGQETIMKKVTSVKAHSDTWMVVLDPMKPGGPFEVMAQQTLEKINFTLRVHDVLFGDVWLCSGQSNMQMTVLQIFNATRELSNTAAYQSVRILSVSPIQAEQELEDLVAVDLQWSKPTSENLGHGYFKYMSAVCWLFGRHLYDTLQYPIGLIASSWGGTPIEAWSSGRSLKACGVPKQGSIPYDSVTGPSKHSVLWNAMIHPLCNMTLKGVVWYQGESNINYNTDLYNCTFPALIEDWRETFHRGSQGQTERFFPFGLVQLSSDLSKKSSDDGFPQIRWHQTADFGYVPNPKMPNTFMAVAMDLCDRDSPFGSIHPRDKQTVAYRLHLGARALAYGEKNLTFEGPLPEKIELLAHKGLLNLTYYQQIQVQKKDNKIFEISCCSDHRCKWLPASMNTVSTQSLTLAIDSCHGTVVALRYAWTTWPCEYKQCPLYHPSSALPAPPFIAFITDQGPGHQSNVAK
# TDP2 inh – TDP2 (human) inhibition, absorbance primary screen. O95551. recombinant TDP2, T5PNP hydrolysis, p-nitrophenol absorbance 415 nm. inhibition, % at 12.8 µM. hit rate 0.34% among 370,000. AID 720702;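 active = inhibition above the mean of all tested compounds plus 3 SD, set per campaign, cut at about 25% in these data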;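 also: 0% = DMSO with enzyme and 100% = buffer with substrate but no TDP2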
#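 Test system: Human TDP2 enzyme | Reagent: 5 mM T5PNP | Compound dosing: 12.8 µM single point, 1% DMSO | Incubation: Enzyme reaction with compound for 2 h at 37 °C | Technique: p-Nitrophenol epi absorbance | Read-out: % inhibition relative to enzyme-containing and enzyme-free wells | Benchmarks: High control without enzyme, low control DMSO plus TDP2 | Replicates: Singlicate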
# ABHD4 inh – inhibits mouse alpha/beta hydrolase domain 4 | inhibition, % at 8.92 µM | Q8VD66 | purified mABHD4, FP-Rh probe fluorescence polarization | hit rate 0.54% among 370,000;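 active = inhibition exceeding the mean over every tested compound plus 3 SD, cut at about 30% in these data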;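 also: 0% = plate median of compound wells and 100% = S159A mutant with DMSO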
#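 Test system: mABHD4 protein | Buffer or medium: HEPES pH 7.0 buffer, 150 mM NaCl, 0.01% Pluronic F-127 | Probe or stimulus: FP-Rh fluorescent activity-based probe, added after compound pre-incubation | Timing: Pre-incubation 45 min, probe exposure 60 min, at 25 °C | Technique: Fluorescence polarization, excitation 525 nm, emission 598 nm, BODIPY TMR filters | Repeats: Single well per compound (singlicate)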
# HTRA1 inh – HTRA1 (human) protease inhibition; inhibition, % at 5.96 µM; recombinant HTRA1, FP-rhodamine activity-based probe, fluorescence polarization; hit rate 0.5% among 340,000; Q92743; in the data active = inhibition above about 36%;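 also: 0% = enzyme with DMSO and 100% = wells lacking enzyme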
# HTRA1 conf – confirmation of human HTRA1 inhibitors. hit rate 66% among 1,600. inhibition, % at 5.96 µM. AID 540248. recombinant HTRA1, FP-rhodamine activity-based probe, fluorescence polarization. shares compounds with HTRA1 inh;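 active = mean inhibition over three repeats above a set limit taken from the earlier primary screen, cut at about 37% in these data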;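 also: 0% = HTRA1 with DMSO and 100% = wells lacking HTRA1; inhibitors block probe binding so polarization drops and inhibition rises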
# BSA TAMRA ctr – interferes with TAMRA-BSA probe, flagging TCR-CD3 hits; shares compounds with TCR CD3 inh; TAMRA-labeled BSA probe fluorescence counterscreen; inhibition, % at 9.4 µM; hit rate 10% among 1,200; in the data active = inhibition above about 23%;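 also: 0% = buffer low control and 100% = reference high control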
# TCR-CD3 inh conf – confirmation of human TCR-CD3 interaction inhibitors | shares compounds with TCR CD3 inh | TAMRA-labeled TCR probe fluorescence binding assay | inhibition, % at 9.4 µM | hit rate 48% among 1,200 | AID 652036
# mABHD4 conf – confirmation of mouse ABHD4 inhibitors. shares compounds with ABHD4 inh. purified mABHD4, FP-Rh probe fluorescence polarization. inhibition, % at 8.92 µM. hit rate 55% among 1,800;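 active = mean inhibition across replicates above the hit cutoff set in the primary screen, cut at about 30% in these data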;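 also: 0% = wild-type ABHD4 with DMSO and 100% = catalytically dead S159A mutant with DMSO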
# * hit, by the source's call; . = no result given. Rule as the data show it, unless noted: active = inhibition above about 19%; inactive = the rest.
SMILES,PAD4 FP inh,TCR CD3 inh,SIAE primary,TDP2 inh,ABHD4 inh,HTRA1 inh,HTRA1 conf,BSA TAMRA ctr,TCR-CD3 inh conf,others
O=C(O)CC(CCc1ccccc1)OC1OC(CO)C(O)C(O)C1O (centres undefined),3,32*,-17,5,0,41*,41*,-11,30*,
O=C(NC1CC1)c1c(O)c2ccccc2[nH]c1=O,.,6,7,-3,6,1,.,.,.,
O=C(Cc1ccc(Cl)cc1)NCc1ccccc1Cl,-2,-6,-4,0,7,-8,.,.,.,
O=C(CSc1nnc2ccccn12)NC(=O)NC1CCCC1,-5,-2,-3,0,0,-2,.,.,.,
COC(=O)[C@H]1C[C@@]2(n3ccc4ccccc43)c3ccccc3N(S(=O)(=O)c3ccccc3)[C@H]2N1C(=O)CNC1CCCCC1,.,.,-5,4,16,.,.,.,.,
COC(=O)NNC(=O)COc1ccc(Cl)cc1,-4,.,.,.,.,5,.,.,.,
CCOc1cc(/C=N/N=C(N)N)ccc1OCc1ccc(Cl)cc1,-5,3,13,-4,21,6,.,.,.,
O=C(COc1ccc(F)cc1Cl)Nc1nnc(-c2ccc(F)c(F)c2)o1,.,.,-3,3,-11,.,.,.,.,
Cc1c(Br)c(=O)oc2c(Br)c(O)c(O)cc12,5,25*,13,-10,51*,64*,83*,-9,17,mABHD4 conf=53*
O=c1c2cc(C(F)(F)F)ccc2sn1-c1ccccc1,.,8,3,4,8,2,.,.,.,
Cc1c(/C=N/NC(=O)c2ccc(O)cc2)c2ccccn2c1C(=O)c1ccc(F)cc1,-4,-5,13,6,10,8,.,.,.,
CCCC(=O)C1=C(c2ccccc2)C(C#N)(C#N)C(C#N)=C1N,-10,1,13,9,38*,38*,55*,.,.,mABHD4 conf=22
CC1=C(O)C(=O)C(c2c(C)cc(C)c(Br)c2C)=C(O)C1=O,.,23*,16,4,79*,84*,74*,0,15,mABHD4 conf=74*
O=C(CN(c1ccc(F)cc1)S(=O)(=O)c1ccccc1)N1CCOCC1,1,0,0,3,5,0,.,.,.,
COC(=O)c1cc2c(c3c4cc(OC)ccc4n(S(=O)(=O)c4ccc(OC)cc4)c13)C(=O)N(C)C2,.,-4,-1,-1,-7,.,.,.,.,
CN(C1=C(NC(=O)c2ccc(Cl)cc2)C(=O)c2ccccc2C1=O)c1ccccc1,-1,-4,1,-1,56*,73*,65*,.,.,mABHD4 conf=71*
CCCn1c(-c2ccc[nH]c2=O)nc2cc(C)c(C)cc21,-2,-3,5,-9,-9,1,.,.,.,
COc1ccc(N(C)S(=O)(=O)c2ccc(Cl)c(C(=O)NNC(=O)c3ccccc3O)c2)cc1,.,26*,13,5,1,42*,32,3,18,
O=C(O)c1ccc(-n2cccc2/C=C2/NC(=O)N(c3cccc(Cl)c3)C2=O)cc1,.,12,-2,-6,-5,-22,.,.,.,
CCCCCCCCCCCCCCCC[N+](C)(C)CC,-4,4,0,17,47*,61*,167*,.,.,mABHD4 conf=60*
O=C(/C=C/c1ccc(O)c(O)c1)c1ccccc1O,-2,7,-10,4,36*,60*,68*,.,.,mABHD4 conf=27
Oc1ccc(N=Nc2ccccc2-c2nn[nH]n2)c(O)c1,0,2,16,17,68*,42*,67*,.,.,mABHD4 conf=71*
C=CCOC(=O)C1=C(C)OC(N)=C(C#N)C1c1c(C)nn(-c2ccccc2)c1Cl (centres undefined),6,8,-6,4,8,-7,.,.,.,
CC(=O)Nc1ccc(C(=O)Nc2ccc(S(=O)(=O)N3CCCC3)cc2)cc1,0,0,-4,0,0,-6,.,.,.,
Cc1c(N=C2C=C(Br)C(=O)C(Br)=C2)c(=O)n(-c2ccccc2)n1C,.,46*,13,61*,69*,57*,24,-3,3,
SMILES,PAD4 FP inh,TCR CD3 inh,SIAE primary,TDP2 inh,ABHD4 inh,HTRA1 inh,HTRA1 conf,BSA TAMRA ctr,TCR-CD3 inh conf,others
CCOC(=O)Cc1csc(NC(=O)NC2(C(F)(F)F)Oc3cc(Cl)c(Cl)cc3O2)n1,-4,6,-1,-12,30*,37*,64*,.,.,mABHD4 conf=13
CN(C)c1ccc(C=c2c3cc([N+](=O)[O-])ccc3n3c2cc(-c2ccccc2)[n+]3C)cc1,.,57*,15,-6,78*,92*,41*,.,.,mABHD4 conf=28
O=[N+]([O-])c1cc(C(F)(F)F)cc([N+](=O)[O-])c1NN=C1CCCCC1,-1,10,12,3,37*,42*,1,.,.,mABHD4 conf=22
O=C(O)[C@H]1CCCC[C@H]1C(=O)Nc1ccc(Nc2ccccc2)cc1,12,-5,7,5,42*,67*,21,.,.,mABHD4 conf=19
COc1ccc(NC(=O)CC2Nc3cccc4cccc(c34)NC2=O)cc1 (centres undefined),-11,3,2,-2,18,52*,9,.,.,
CN=c1scc(-c2ccccc2F)n1/N=C/c1ccc(O)c(O)c1O,.,16,16,-17,49*,72*,77*,.,.,mABHD4 conf=60*
CCCCCCCCCCCCCCCC[N+](C)(C)CCl,.,11,-3,2,50*,65*,74*,.,.,mABHD4 conf=12
CCCCc1c(-c2ccccc2OC)ncn1CCc1cccc(OC)c1,.,2,-1,-6,4,.,.,.,.,
Cc1ccc(NC(=O)NNC(=O)COc2ccc3ccccc3c2)cc1,-3,9,0,-1,1,-5,.,.,.,
CC(NS(=O)(=O)c1ccc(NC(=O)N2CCCCC2)cc1)c1ccccc1 (centres undefined),-3,0,-2,-8,1,-2,.,.,.,
COc1ccc2c(c1)CCc1sc(NC(=O)c3ccco3)nc1-2,-4,.,.,.,.,0,.,.,.,
CC(C)CNC(=O)[C@H](Cc1ccccc1)NC(=O)c1cccs1,-4,5,9,4,-1,-4,.,.,.,
CC1CCCC(C)N1/N=C/c1ccc(O)c(O)c1 (centres undefined),5,23*,6,-6,36*,43*,29,-1,20*,mABHD4 conf=12
